The text below walks through data of ChEMBL document CHEMBL1140319, “The taming of capsaicin. Reversal of the vanilloid activity of N-acylvanillamines by aromatic iodination” (J Med Chem, 2005).

For the first experiment, the target named is T1, Transient receptor potential cation channel subfamily V member 1 (Homo sapiens, UniProt Q8NER1). The experiment can be described thus: Inhibition of 100 nM capsaicin effect on intracellular [Ca2+] concentration in HEK293 cells expressing human TRPV1; (weak agonist activity). It is filed as functional, cell-based. An outline of the steps: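 HEK293 cells stably overexpressing human TRPV1, grown in MEM with nonessential amino acids, 10% FCS and 0.2 mM glutamine. Plated on poly-L-lysine one day before use. Loaded 2 h at 25 °C with 4 μM Fluo-3 AM plus 0.04% Pluronic, then trypsinized into Tyrode pH 7.4 in a stirred cuvette. Compounds added 10 min before 100 nM capsaicin. Fluorescence read at 25 °C (ex 488/em 540 nm). IC50 from half-maximal inhibition.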
T1 sequence (Q8NER1 whole entry): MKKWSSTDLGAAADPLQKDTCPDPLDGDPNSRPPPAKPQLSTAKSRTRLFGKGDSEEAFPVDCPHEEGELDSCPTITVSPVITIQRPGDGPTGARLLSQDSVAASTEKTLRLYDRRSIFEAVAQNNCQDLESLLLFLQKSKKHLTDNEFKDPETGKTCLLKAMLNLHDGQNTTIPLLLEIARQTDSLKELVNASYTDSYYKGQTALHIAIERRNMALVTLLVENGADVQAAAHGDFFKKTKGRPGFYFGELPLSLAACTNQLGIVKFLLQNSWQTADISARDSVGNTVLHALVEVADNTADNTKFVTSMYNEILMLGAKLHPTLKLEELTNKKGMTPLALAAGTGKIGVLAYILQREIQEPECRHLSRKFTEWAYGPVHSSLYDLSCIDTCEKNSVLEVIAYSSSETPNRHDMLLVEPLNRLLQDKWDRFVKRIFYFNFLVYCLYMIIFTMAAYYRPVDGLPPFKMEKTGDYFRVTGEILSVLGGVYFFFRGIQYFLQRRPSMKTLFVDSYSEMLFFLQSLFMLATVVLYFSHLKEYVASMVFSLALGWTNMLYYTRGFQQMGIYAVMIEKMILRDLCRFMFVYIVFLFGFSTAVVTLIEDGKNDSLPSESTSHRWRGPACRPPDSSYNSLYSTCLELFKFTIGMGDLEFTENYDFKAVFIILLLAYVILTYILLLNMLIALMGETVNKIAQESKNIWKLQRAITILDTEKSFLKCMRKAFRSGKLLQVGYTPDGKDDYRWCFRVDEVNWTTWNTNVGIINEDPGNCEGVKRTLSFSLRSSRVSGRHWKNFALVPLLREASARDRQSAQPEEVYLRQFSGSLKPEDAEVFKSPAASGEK
Consider `CCCCCCCCC(=O)NCc1cc(OC)c(O)c(-c2cc(CNC(=O)CCCCCCCC)cc(OC)c2O)c1`, for which the IC50 was greater than 20000 nM.

The next experiment deals with T1, Transient receptor potential cation channel subfamily V member 1. The experiment can be described thus: Inhibition of 100 nM capsaicin effect on intracellular [Ca2+] concentration in HEK293 cells expressing human TRPV1. In kind it is cell-based. An outline of the steps:
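HEK293 cells stably overexpressing human TRPV1, grown in MEM with nonessential amino acids, 10% FCS and 0.2 mM glutamine. Plated on poly-L-lysine one day before use. Loaded 2 h at 25 °C with 4 μM Fluo-3 AM plus 0.04% Pluronic, then trypsinized into Tyrode pH 7.4 in a stirred cuvette. Compounds added 10 min before 100 nM capsaicin. IC50 from half-maximal inhibition.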
Regarding `CCCCCCCCC(=O)NCc1cc(OC)c(O)cc1I`, the IC50 was determined as 10 nM. In turn, `CCCCCCCCC(=O)NCc1cc(OC)c(O)cc1Cl` gave an IC50 of 50.3 nM.

On to `CCCCCCCCC(=O)NCc1ccc(O)c(OC)c1NC(C)=O`, for which the 50% inhibitory concentration (IC50) was determined as 9540 nM. The compound `CCCCCCCCC(=O)NCc1cc(OC)c(O)cc1Br` showed an IC50 of 16.1 nM. On the same count and under the same terms, next, `CCCCCCCCC(=O)NCc1ccc(O)c(OC)c1[N+](=O)[O-]`: 11000 nM; `CCCCCCCCC(=O)NCc1cc(Cl)c(O)c(OC)c1`: 631 nM.

In the case of `CCCCCCCCC(=O)NCc1cc(I)c(O)c(OC)c1`, the midpoint of inhibition, the IC50, lay at 126 nM. As to `CCCCC/C=C/C/C=C/C/C=C/C/C=C/CCCC=O`, the IC50 was 51 nM. `C=C(C)[C@]12C[C@@H](C)[C@@]3(OCc4ccccc4)[C@@H](C=C(COC(=O)Cc4cc(I)c(O)c(OC)c4)C[C@]4(O)C(=O)C(C)=C[C@@H]34)[C@H]1OCO2` displayed an IC50 of 0.4 nM. On the same count and under the same terms, the result for `CCCCCCCCC(=O)NCc1cc(Br)c(O)c(OC)c1` reads 252 nM; that for `Oc1cc2c(cc1O)CN(C(=S)NCCc1ccc(Cl)cc1)CCC2` [CAPSAZEPINE], 56.2 nM.

In general, IC50 refers to the concentration needed to halve the response being measured. A lower IC50 goes with greater potency in that assay.
